From PubChem
Apaf1 activ: human Apaf-1 activation. O14727. Apaf-1 apoptosome caspase-3 activation, DEVD-Rh110 fluorescence; active compounds read low. activity change, negative = activation, % at 20 µM. 0.31% of 330,000 active;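 active means activity change at or below -40% at 20 µM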
Target sequence (O14727 whole entry, looked up): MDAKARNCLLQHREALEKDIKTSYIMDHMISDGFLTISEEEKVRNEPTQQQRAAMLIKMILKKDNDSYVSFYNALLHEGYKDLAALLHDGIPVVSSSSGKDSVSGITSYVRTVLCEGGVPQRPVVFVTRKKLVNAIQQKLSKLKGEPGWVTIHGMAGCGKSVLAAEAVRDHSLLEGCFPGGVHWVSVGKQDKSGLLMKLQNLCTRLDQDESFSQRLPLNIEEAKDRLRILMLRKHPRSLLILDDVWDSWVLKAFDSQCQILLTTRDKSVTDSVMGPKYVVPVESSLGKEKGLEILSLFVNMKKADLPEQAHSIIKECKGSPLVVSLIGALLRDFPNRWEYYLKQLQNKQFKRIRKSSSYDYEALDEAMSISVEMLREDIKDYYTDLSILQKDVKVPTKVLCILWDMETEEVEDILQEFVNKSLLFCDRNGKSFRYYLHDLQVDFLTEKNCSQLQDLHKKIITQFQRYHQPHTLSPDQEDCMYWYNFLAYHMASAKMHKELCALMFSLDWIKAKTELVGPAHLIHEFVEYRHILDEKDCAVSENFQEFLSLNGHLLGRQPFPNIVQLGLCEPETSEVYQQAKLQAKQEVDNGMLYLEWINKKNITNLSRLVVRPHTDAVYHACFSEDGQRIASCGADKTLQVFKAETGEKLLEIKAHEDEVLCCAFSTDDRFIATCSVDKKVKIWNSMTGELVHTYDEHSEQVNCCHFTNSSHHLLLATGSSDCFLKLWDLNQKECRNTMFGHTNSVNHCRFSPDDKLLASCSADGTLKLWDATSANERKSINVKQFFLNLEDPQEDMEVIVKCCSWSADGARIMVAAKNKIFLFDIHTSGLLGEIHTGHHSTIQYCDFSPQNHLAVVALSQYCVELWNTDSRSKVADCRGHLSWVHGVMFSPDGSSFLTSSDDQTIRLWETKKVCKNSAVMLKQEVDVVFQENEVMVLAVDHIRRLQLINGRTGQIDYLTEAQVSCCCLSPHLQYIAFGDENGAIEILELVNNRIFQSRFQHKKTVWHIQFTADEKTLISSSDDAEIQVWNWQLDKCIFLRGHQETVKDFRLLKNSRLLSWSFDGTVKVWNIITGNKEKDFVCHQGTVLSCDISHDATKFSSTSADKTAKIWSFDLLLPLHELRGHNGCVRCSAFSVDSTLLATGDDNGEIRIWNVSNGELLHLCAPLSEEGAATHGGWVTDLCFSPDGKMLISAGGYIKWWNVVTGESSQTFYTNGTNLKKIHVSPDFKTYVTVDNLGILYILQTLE
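Material: biochemical Apaf-1 apoptosome reconstitution; Medium: 20 mM HEPES buffer, pH 7.5, containing CHAPS and BSA; Reagent: dATP, cytochrome c, and (Z-DEVD)2-Rh110 caspase-3 substrate; Times: 30 min preincubation, 50 min reaction, room temperature; Signal: Rh110 fluorescence, excitation 480 nm, emission 540 nm; Measure: Caspase-3 activity via Apaf-1.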
Rh110 act interf: Rh110 signal interference in Apaf-1 activator counter-screen | shares compounds with Apaf1 activ | Rh110 fluorescence interference, quenched caspase reaction, Ex480/Em540 | fluorescence interference (activity change), % at 20 µM, hits read low | 980 tested, under 10 active | AID 504616;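 active means mean activity change at or below -40% when tested at 20 µM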
Apaf-1 act conf2: Apaf-1 (human) activation, single-dose confirmed; activity change, negative = activation, % at 20 µM; shares compounds with Apaf1 activ; reconstituted apoptosome caspase-3 activity, DEVD-Rh110 fluorescence; active compounds read low; 5% of 980 active;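 active means mean activity change at or below -40%, meaning activation of 40% or more, at 20 µM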
Fluor interf act: shows fluorescence interference in the Apaf-1 activator assay format; shares compounds with Apaf1 activ; 55 tested, under 10 active; AID 588592; EC50, µM; fluorescence interference counterscreen; call rule not given here
Of the large screens only hits and unclear results are named; the others gave an inactive call (follow-up assays come after a bar, where shown). The list is a sample of the results.

OCCCCNc1cccc2ccccc12	none
O=C(N/N=C\c1ccc(-c2ccccc2[N+](=O)[O-])o1)C1COc2ccccc2O1 (stereo not given)	none
CN(C)CCNC(=O)C(=O)NCC1OCCN1S(=O)(=O)c1cc(F)ccc1F (stereo not given)	none
CCN1CCN(C2=C(NS(=O)(=O)c3ccc(C)cc3)C(=O)c3ccccc3C2=O)CC1	none
CCCCCCCNC(=O)C1(CC2CC(c3cccc(Br)c3)=NO2)CCNCC1 (stereo not given)	none
Cc1[nH]n(-c2ccccc2)c(=O)c1/C=N/NC(=O)c1cccc([N+](=O)[O-])c1	none
[O-][n+]1c2ccccc2cc2ccccc21	Apaf1 activ -386 | Rh110 act interf inactive | Apaf-1 act conf2 inactive
Cc1ccccc1NC(=O)CSc1nnc(NC(=O)c2ccco2)s1	Apaf1 activ -66 | Rh110 act interf inactive | Apaf-1 act conf2 inactive
CCc1ccc2nc(NC(=O)CSCc3c(C)noc3C)sc2c1	none
CCc1ccc(S(=O)(=O)/N=C2\C=C(Nc3cccc(C(=O)O)c3)C(=O)c3ccccc32)cc1	none
O=C(N/N=C/c1ccc(O)c2ncccc12)c1cccc(Br)c1	Apaf1 activ -68.3 | Rh110 act interf inactive | Apaf-1 act conf2 inactive
Cc1cccc(OCC(O)Cn2c(=N)n(Cc3ccccc3)c3ccccc32)c1 (stereo not given)	none
CCN1CCN(Cc2ccc(NC(=O)c3cc(NC(=O)C(=O)c4c[nH]c5ccccc45)cc(OC)c3)cc2C(F)(F)F)CC1	none
COCCNC(=O)c1onc(CSc2ccccc2)c1C(=O)O	Apaf1 activ -44 | Rh110 act interf inactive | Apaf-1 act conf2 inactive
O=C(OCC(=O)N1CCC(c2ccccc2)=N1)c1ccc([N+](=O)[O-])s1	none
Cc1[nH]n(-c2ccccc2)c(=O)c1/C=N/Nc1nncc(-c2ccccc2)n1	none
O=C(Cc1cc(=O)[nH][nH]1)N/N=C/c1cccc2ccccc12	none
COc1cccc(C(C[N+](=O)[O-])c2c(C)[nH]n(-c3ccccc3)c2=O)c1 (stereo not given)	none
CCCCc1nn2c(N)c(/C=C3\C=Nc4ccccc43)c(=O)nc2s1	Apaf1 activ -459 | Rh110 act interf inactive | Apaf-1 act conf2 inactive
C=C(C)Cc1c(C)c(C#N)c2[nH]c3ccccc3n2c1=O	none
Cc1ccc(C)n1-c1nn(S(=O)(=O)c2cccc3cccnc23)c2cccc(F)c12	Apaf1 activ -40 | Rh110 act interf inactive | Apaf-1 act conf2 inactive
N#Cc1c(N2CCCCC2)nc(N)c2c(N)nc3c(c12)CC(c1ccccc1)O3 (stereo not given)	none
Cc1cc2cc(CNC(=O)NC3CCCCC3)ccc2n1C	none
Cc1ccc(NC(=O)c2ccc(CN3CCc4ccccc4C3)cc2)cc1	none
CCOc1cc(CNc2ccc(N3CCCCC3)cc2)cc(Br)c1OCC(=O)NC(C)(C)C	none
COc1cc(C)c2c(c1C=O)Oc1c(c(C)c(O)c3c1C(O)OC3=O)OC2=O (stereo not given)	none
CC1(C)CNc2cc(N)ccc2S1	none
Cc1ccc(S(=O)(=O)N(C)C)cc1NC(=O)c1ccccc1SCC(=O)N1CCCC1	none
C=CC(=O)Nc1ccc(Nc2nc(NC3CCC(N(C)C)CC3)nc3c2ncn3C(C)C)cc1 (stereo not given)	none
CC1=NN(c2ccccc2)C(=O)/C1=C/c1ccc(Cl)cc1	none
COCCNC(=O)CN(c1cccc(OC)c1)S(=O)(=O)c1ccc(C)cc1	none
COC(=O)CCC(=O)OC1(C)C(=O)C2=CN(C3CC3)C(c3ccc(OC)cc3)=CC2=C(Br)C1=O (stereo not given)	none
Cc1cc(-c2ccc(N=Nc3c(S(=O)(=O)O)cc4cc(S(=O)(=O)O)cc(N)c4c3O)c(C)c2)ccc1N=Nc1c(S(=O)(=O)O)cc2cc(S(=O)(=O)O)cc(N)c2c1O	none
CCOC(=O)C1=C(COC(=O)c2ccc([N+](=O)[O-])s2)NC(=O)NC1C (stereo not given)	none
CS(=O)(=O)Nc1ccc(C(=O)Nc2ccc3c(c2)OCO3)cc1	Apaf1 activ -58 | Rh110 act interf inactive | Apaf-1 act conf2 inactive
Oc1ccc(NCc2ccccc2OCc2ccccc2F)cc1	none
CCc1ccccc1NC(=O)COC(=O)c1cccs1	Apaf1 activ -104 | Rh110 act interf inactive | Apaf-1 act conf2 inactive
COc1ccccc1NC(=S)Nc1cccc2cnccc12	none
COc1ccc(OC)c(-c2nn(-c3ccccc3)cc2C(=O)NCC(c2ccco2)N2CCCC2)c1 (stereo not given)	Apaf1 activ -117.3 | Rh110 act interf inactive | Apaf-1 act conf2 inactive
Cc1cccc(C)c1NC(=O)Cn1cc(C=O)c2ccccc21	Apaf1 activ -251.3 | Rh110 act interf inactive | Apaf-1 act conf2 -42.5 | Fluor interf act inactive
Cc1c(Cl)cnc(NC(=O)COC(=O)c2ccc([N+](=O)[O-])s2)c1Cl	none
CC1=NN(c2ccccc2)C(=O)/C1=C/c1ccc[nH]1	Apaf1 activ -138 | Rh110 act interf inactive | Apaf-1 act conf2 inactive
CCOC(=O)c1c(N)n(CCOC(=O)c2cccs2)c2nc3ccccc3nc12	none
CCN(CC)c1ccc(/C=C2/C(=O)N(c3ccc([N+](=O)[O-])cc3)N=C2N2CCOCC2)cc1	none
Cc1cccc2sc(N(CCCN(C)C)C(=O)c3ccc(S(=O)(=O)N4CCc5ccccc5C4)cc3)nc12	none
CC(C)(C)c1cc(C(=O)N2CCN(c3ncccn3)CC2)ccn1	Apaf1 activ -49.8 | Rh110 act interf inactive | Apaf-1 act conf2 inactive
O=C(C1CC(=O)N(c2ccc3c(c2)OCCO3)C1)N1CCCC(C(F)(F)F)C1 (stereo not given)	Apaf1 activ -45 | Rh110 act interf inactive | Apaf-1 act conf2 inactive
COc1ccccc1-c1nnc(C2CCN(S(=O)(=O)c3cccc([N+](=O)[O-])c3)CC2)o1	Apaf1 activ -53 | Rh110 act interf inactive | Apaf-1 act conf2 inactive
N#Cc1c(N)n(CCNC(=O)c2cccs2)c2nc3ccccc3nc12	none
CCOC(=O)c1cc2cc3ccccc3cc2[nH]1	none
C=CCN1C=C2C(=O)C(C)(OC(=O)CCC(=O)OC)C(=O)C(Br)=C2C=C1c1ccc(OC)cc1 (stereo not given)	none
Cc1ccc(C)c2[nH]c(=O)c(C(c3nnnn3Cc3ccccc3)N3CCc4ccccc4C3)cc12 (stereo not given)	none
CCC(C)[C@H]1CN=C(N)N1CCc1cc(C(F)(F)F)cc(C(F)(F)F)c1 (stereo not given in full)	none
COCCN1C=C2C(=O)C(C)(OC(=O)CCC(=O)OC)C(=O)C(Br)=C2C=C1c1ccc(OC)cc1 (stereo not given)	none | Fluor interf act inactive
N=c1n(CC(=O)c2ccc(Br)cc2)c2ccccc2n1Cc1ccccc1	none
